ED50, Control and [3H]flunitrazepam binding data for 62 molecules are collected here from ChEMBL document CHEMBL1124397, “A novel class of "GABAergic" agents: 1-aryl-3-(aminoalkylidene)oxindoles” (J Med Chem, 1989).

In general, ED50 refers to the dose that gives a 50% effect, or the effect in half of the subjects. A lower ED50 goes with an effect at a small dose.

Experiment [1] deals with GABA-A receptor; anion channel (Rattus norvegicus) (UniProt O09028+P15431+P18506+P18508+P19969+P20236+P23574+P23576+P28471+P28473+P30191+P62813+P63079+P63138+Q91ZM7+Q9ES14). In words: Antagonism of mercaptopropionic acid (MPA) induced convulsions in mouse. In kind it is functional, organism-based.
The test system of the next experiment is P23576. Put plainly: Administered at a dose 320 umol/kg intraperitoneally before [3H]Flunitrazepam ([3H]-FNP) in mouse brain expressed as percent of control. The experiment is classed as functional, tissue-based. The gist of the method:
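Mice in groups of five received test compound or vehicle ip 1 h before 200 μCi/kg [3H]FNP iv and were killed 20 min later. Brains were homogenized in 40 volumes of ice-cold 50 mM Tris-HCl pH 7.7. Triplicate 1.0-mL samples were filtered on glass fiber, washed with cold buffer and counted. Bound FNP is given as % of vehicle-treated mice.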

Experiment [2] in a line: Ability to displace [3H]flunitrazepam ([3H]-FNP) binding to mouse brain after intraperitoneal administration at a dose 320 umol/kg. In kind it is functional, organism-based. As to conditions: at 320 µmol/kg. The gist of the method:
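Mice in groups of five got test agent or vehicle ip 1 h before iv [3H]FNP at 200 μCi/kg, then were killed 20 min later by cervical dislocation. Brains were frozen and homogenized in 40 volumes of ice-cold 50 mM Tris-HCl pH 7.7. Triplicate samples were filtered on glass fiber, washed with cold buffer and counted. Bound label is expressed as % of vehicle-treated mice.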

P23576, sequence (P23576 whole entry): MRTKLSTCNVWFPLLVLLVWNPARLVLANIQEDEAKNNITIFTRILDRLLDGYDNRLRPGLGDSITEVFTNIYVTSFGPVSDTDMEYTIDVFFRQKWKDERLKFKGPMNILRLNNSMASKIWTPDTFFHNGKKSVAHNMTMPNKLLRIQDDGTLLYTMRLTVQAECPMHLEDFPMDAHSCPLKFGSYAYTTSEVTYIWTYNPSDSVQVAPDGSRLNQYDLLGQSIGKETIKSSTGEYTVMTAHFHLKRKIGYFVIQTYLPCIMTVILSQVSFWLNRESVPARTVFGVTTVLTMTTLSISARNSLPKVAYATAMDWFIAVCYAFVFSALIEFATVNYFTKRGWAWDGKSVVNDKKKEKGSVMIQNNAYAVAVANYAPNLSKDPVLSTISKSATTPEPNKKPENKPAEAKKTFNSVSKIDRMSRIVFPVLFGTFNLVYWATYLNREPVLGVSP

For `CC(=N)c1c(O)n(-c2ccccc2)c2cc(Cl)ccc12`, the median effective dose (ED50) in experiment [1] is more than 56 mg/kg.
Same read-out and setting: the result for `CN(C)/C=C1\C(=O)N(c2ccccc2)c2cc(Cl)ccc21` reads more than 100 mg/kg.
On the same count and under the same terms, then `CN(C)/C=C1\C(=O)N(c2cccc(F)c2)c2ccccc21`, with 39.9 mg/kg.
Consider `CN1CCC/C1=C1/C(=O)N(c2ccccc2)c2cccc(Cl)c21`, for which the ED50 in experiment [1] is more than 100 mg/kg. For the same molecule, the Control in the experiment on P23576 amounted to 190%.
For `CN1CCC/C1=C1/C(=O)N(c2ccc(Cl)cc2)c2ccccc21` the same measures were more than 56 mg/kg and 127%.
For the molecule `CN(C)/C=C1\C(=O)N(c2cccc(Cl)c2)c2ccc(Cl)cc21`, the ED50 in experiment [1] was more than 100 mg/kg.
As for `CN(C)C(=O)c1cccc(N2C(=O)/C(=C3/CCCN3C)c3ccccc32)c1`, in experiment [1], the ED50 was more than 100 mg/kg. The molecule further returned a Control in the experiment with P23576 of 164%.
Turning to `CN(C)/C(=C1\C(=O)N(c2cccc(Cl)c2)c2ccccc21)c1ccccc1`, the median effective dose (ED50) in experiment [1] is more than 100 mg/kg.
Molecule `CN(/C=C1\C(=O)N(c2cccc(Cl)c2)c2ccccc21)c1ccccc1` gave a [3H]flunitrazepam binding in experiment [2] of 133%. This molecule had an ED50 in experiment [1] of more than 100 mg/kg.
For the molecule `CN(C)/C=C1\C(=O)N(c2cccc(Br)c2)c2ccccc21`, in experiment [1], the median effective dose (ED50) was more than 100 mg/kg.
In turn, `CN(C)/C=C1\C(=O)N(c2cccc(Cl)c2)c2cc(Cl)ccc21` came in with an ED50 in experiment [1] of more than 100 mg/kg.
Same read-out and setting: then `COc1ccc(N2C(=O)/C(=C(/C)N(C)C)c3ccccc32)cc1Cl`, with 2.8 mg/kg; and `N=C(c1c(O)n(-c2cccc(Cl)c2)c2ccccc12)C(F)(F)F`, with more than 56 mg/kg; and `COc1ccc(-n2c(O)c(C3=NCCC3)c3ccccc32)cc1F`, with 56 mg/kg.
Still for that read-out and setting: the result for `CN(C)/C=C1\C(=O)N(c2ccc(N(C)C)cc2)c2ccccc21` reads more than 100 mg/kg.
In experiment [1], `CN1CCC/C1=C1/C(=O)N(c2ccccc2)c2cc(Cl)ccc21` showed an ED50 of more than 100 mg/kg. Moreover, in the experiment with P23576, the Control is 158%.
In experiment [1], `CCCN(/C=C1\C(=O)N(c2cccc(Cl)c2)c2ccccc21)CCC` came in with an ED50 of more than 100 mg/kg.
On the same count and under the same terms, then `CN(C)/C=C1\C(=O)N(c2cccc(C=O)c2)c2ccccc21`, with more than 100 mg/kg.
In experiment [2], `C/N=C\c1c(O)n(-c2cccc(Cl)c2)c2ccccc12` registered a [3H]flunitrazepam binding of 119%. The molecule further had an ED50 in experiment [1] of more than 100 mg/kg.
Molecule `Oc1c(C2=NCCCCC2)c2ccccc2n1-c1cccc(Cl)c1` came in with an ED50 in experiment [1] of more than 100 mg/kg. The Control in the experiment on P23576 was determined as 138%.
`O=C1/C(=C\N2CCCC2)c2ccccc2N1c1cccc(Cl)c1`: the ED50 in experiment [1] is more than 100 mg/kg.
Still for that read-out and setting: the result for `CN(C)/C=C1\C(=O)N(c2ccccc2)c2ccccc21` reads more than 100 mg/kg.
Still for that read-out and setting: then `C/C(=C1/C(=O)N(c2ccccc2)c2cc(Cl)ccc21)N(C)C`, with 35.9 mg/kg.
Same read-out and setting: the result for `CN(C)/C=C1\C(=O)N(c2cccc(-c3ccccc3)c2)c2ccccc21` reads more than 100 mg/kg.
In the case of `CC(=N)c1c(O)n(-c2cccc(Cl)c2)c2ccccc12`, the [3H]flunitrazepam binding in experiment [2] came out at 103%. This molecule registered a median effective dose (ED50) in experiment [1] of more than 100 mg/kg.
Regarding `CN(C)/C=C1\C(=O)N(c2cc(Cl)cc(Cl)c2)c2ccccc21`, the [3H]flunitrazepam binding in experiment [2] turned out to be 153%. The ED50 in experiment [1] was more than 100 mg/kg.
For the molecule `O=C1/C(=C2/CCCN2Cc2ccc(Cl)cc2)c2ccccc2N1c1cccc(Cl)c1`, in experiment [1], the ED50 was more than 100 mg/kg. This molecule also gave a Control in the experiment with P23576 of 131%.
The matching figures for `CN1CCCC/C1=C1/C(=O)N(c2cccc(Cl)c2)c2ccccc21`: more than 100 mg/kg and 135%.
`C/C(=C1/C(=O)N(c2cccc(C)c2)c2ccccc21)N(C)C` had an ED50 in experiment [1] of 17.8 mg/kg.
Molecule `COc1ccc(N2C(=O)/C(=C\N(C)C)c3ccccc32)cc1C` displayed an ED50 in experiment [1] of 9.1 mg/kg.
On the same count and under the same terms, then `COc1c(C)cc(N2C(=O)/C(=C\N(C)C)c3ccccc32)cc1Cl`, with 15.3 mg/kg.
For the molecule `CN(C)/C=C1\C(=O)N(c2cccc(C#N)c2)c2ccccc21`, in experiment [2], the [3H]flunitrazepam binding was 192%. In addition, in experiment [1], the ED50 was more than 100 mg/kg.
In turn, `CSc1ccc(N2C(=O)/C(=C\N(C)C)c3ccccc32)cc1` had a 50% effective dose (ED50) in experiment [1] of 56 mg/kg.
The same measure, in the same setting: then `CCN(/C=C1\C(=O)N(c2cccc(Cl)c2)c2ccccc21)CC`, with 18 mg/kg.
On the same count and under the same terms, the result for `CCC/N=C/c1c(O)n(-c2cccc(Cl)c2)c2ccccc12` reads more than 56 mg/kg.
In experiment [2], `CN(C)/C=C1\C(=O)N(c2cccc([N+](=O)[O-])c2)c2ccccc21` had a [3H]flunitrazepam binding of 171%. Moreover, the ED50 in experiment [1] is more than 100 mg/kg.
Consider `Cc1ccccc1N1C(=O)/C(=C\N(C)C)c2ccccc21`, for which the ED50 in experiment [1] is 18 mg/kg.
For the molecule `CN(C)/C=C1\C(=O)N(c2ccc(Cl)cc2)c2ccccc21`, the 50% effective dose (ED50) in experiment [1] is more than 100 mg/kg.
Turning to `N=Cc1c(O)n(-c2cccc(Cl)c2)c2ccccc12`, the [3H]flunitrazepam binding in experiment [2] was 134%. Moreover, the ED50 in experiment [1] was 22.1 mg/kg.
In experiment [1], `CN(C)/C=C1\C(=O)N(c2cccc(Cl)c2)c2cccc(Cl)c21` returned an ED50 of more than 100 mg/kg.
Consider `CN(C)/C=C1\C(=O)N(c2cccc(C(F)(F)F)c2)c2ccccc21`, for which, in experiment [2], the [3H]flunitrazepam binding is 131%. The ED50 in experiment [1] was found to be 22.2 mg/kg.
`CN(C)/C=C1\C(=O)N(c2cccc(C(=O)N(C)C)c2)c2ccccc21` displayed a 50% effective dose (ED50) in experiment [1] of more than 100 mg/kg.
Still for that read-out and setting: the result for `CN(C)/C=C1\C(=O)N(c2cccc(O)c2)c2ccccc21` reads more than 100 mg/kg.
For the molecule `Cc1cccc(N2C(=O)/C(=C\N(C)C)c3ccccc32)c1`, the [3H]flunitrazepam binding in experiment [2] was 184%. This molecule also showed an ED50 in experiment [1] of 14.1 mg/kg.
The matching figures for `O=C1/C(=C\N2CCOCC2)c2ccccc2N1c1cccc(Cl)c1`: 121% and more than 100 mg/kg.
Molecule `CCN1CCC/C1=C1/C(=O)N(c2cccc(Cl)c2)c2ccccc21` came in with an ED50 in experiment [1] of more than 100 mg/kg. In addition, in the experiment with P23576, the Control worked out at 164%.
On to `COc1ccc(N2C(=O)/C(=C(/C)N(C)C)c3ccccc32)cc1`, for which the ED50 in experiment [1] is more than 100 mg/kg.
For the molecule `Oc1c(/C=N/Cc2ccccc2)c2ccccc2n1-c1cccc(Cl)c1`, in experiment [1], the ED50 was more than 100 mg/kg.
`Cc1ccc(N2C(=O)/C(=C\N(C)C)c3ccccc32)cc1` returned an ED50 in experiment [1] of 56 mg/kg.
With `COc1ccc(N2C(=O)/C(=C(/C)N(C)C)c3ccccc32)cc1F`, the [3H]flunitrazepam binding in experiment [2] came to 157%. This molecule gave an ED50 in experiment [1] of more than 100 mg/kg.
In turn, `CCc1cccc(N2C(=O)/C(=C\N(C)C)c3ccccc32)c1` returned an ED50 in experiment [1] of 14.1 mg/kg.
As to `CCOc1cccc(N2C(=O)/C(=C\N(C)C)c3ccccc32)c1`, the ED50 in experiment [1] turned out to be 27.9 mg/kg.
`C/C(=C1/C(=O)N(c2ccccc2)c2cc(Cl)ccc21)N1CCCC1`: the [3H]flunitrazepam binding in experiment [2] amounted to 213%. Besides, the ED50 in experiment [1] is more than 56 mg/kg.
`Oc1c(C2=NCCCCC2)c2ccccc2n1-c1ccccc1` came in with an ED50 in experiment [1] of more than 100 mg/kg.
Consider `CN(C)/C=C1\C(=O)N(c2cccc(Cl)c2)c2c(Cl)cccc21`, for which the [3H]flunitrazepam binding in experiment [2] is 169%. The molecule further yielded an ED50 in experiment [1] of more than 100 mg/kg.
`COc1ccc2c(c1)/C(=C/N(C)C)C(=O)N2c1cccc(Cl)c1` had an ED50 in experiment [1] of more than 100 mg/kg.
Same read-out and setting: the result for `CCO/C=C1\C(=O)N(c2cccc(Cl)c2)c2ccccc21` reads more than 100 mg/kg.
In the case of `COc1ccc(N2C(=O)/C(=C\N(C)C)c3ccccc32)cc1F`, in experiment [2], the [3H]flunitrazepam binding was determined as 194%. This molecule registered an ED50 in experiment [1] of 6.6 mg/kg.
As for `COc1ccc(N2C(=O)/C(=C\N(C)C)c3ccccc32)cc1`, in experiment [2], the [3H]flunitrazepam binding is 153%. Moreover, the ED50 in experiment [1] is 48.2 mg/kg.
For `COc1ccc(N2C(=O)/C(=C\N(C)C)c3ccccc32)cc1Cl` the same measures were 244% and 7.2 mg/kg.
For `O=C1/C(=C\N2CCCCC2)c2ccccc2N1c1cccc(Cl)c1` the same measures were 131% and more than 56 mg/kg.
For the molecule `COc1ccc(Cl)cc1N1C(=O)/C(=C\N(C)C)c2ccccc21`, the [3H]flunitrazepam binding in experiment [2] was found to be 149%. Also, in experiment [1], the median effective dose (ED50) was more than 100 mg/kg.
